Test [1] concerns Mus musculus. Kind of test: Antagonistic activity against clonidine-induced antinociception in mouse after po administration. Type of test: functional. The method in brief: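 Swiss Webster mice (18–24 g), 10 per treatment. Test compound was given orally in 0.9% NaCl at 10 mL/kg. […] Mice were observed 5–10 min after PPQ, and those writhing at least 3 times were counted as percent reversal.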

Test [2] addresses T1, Adrenergic receptor alpha-2 (Rattus norvegicus, UniProt P22086+P19328+P22909).
T1 sequence (P22086 whole entry): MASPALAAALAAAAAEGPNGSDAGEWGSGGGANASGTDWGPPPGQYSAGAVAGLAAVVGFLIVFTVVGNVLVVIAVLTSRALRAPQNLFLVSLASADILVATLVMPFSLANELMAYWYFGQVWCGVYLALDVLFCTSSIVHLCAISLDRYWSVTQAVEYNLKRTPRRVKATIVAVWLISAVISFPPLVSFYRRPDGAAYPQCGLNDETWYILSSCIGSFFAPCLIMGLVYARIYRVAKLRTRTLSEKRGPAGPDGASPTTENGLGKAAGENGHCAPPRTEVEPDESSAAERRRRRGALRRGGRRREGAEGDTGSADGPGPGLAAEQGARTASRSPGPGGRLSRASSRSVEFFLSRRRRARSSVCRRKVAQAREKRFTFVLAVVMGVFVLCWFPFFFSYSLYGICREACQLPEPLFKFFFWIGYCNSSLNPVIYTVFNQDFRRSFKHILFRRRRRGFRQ
T1 sequence (P19328 whole entry): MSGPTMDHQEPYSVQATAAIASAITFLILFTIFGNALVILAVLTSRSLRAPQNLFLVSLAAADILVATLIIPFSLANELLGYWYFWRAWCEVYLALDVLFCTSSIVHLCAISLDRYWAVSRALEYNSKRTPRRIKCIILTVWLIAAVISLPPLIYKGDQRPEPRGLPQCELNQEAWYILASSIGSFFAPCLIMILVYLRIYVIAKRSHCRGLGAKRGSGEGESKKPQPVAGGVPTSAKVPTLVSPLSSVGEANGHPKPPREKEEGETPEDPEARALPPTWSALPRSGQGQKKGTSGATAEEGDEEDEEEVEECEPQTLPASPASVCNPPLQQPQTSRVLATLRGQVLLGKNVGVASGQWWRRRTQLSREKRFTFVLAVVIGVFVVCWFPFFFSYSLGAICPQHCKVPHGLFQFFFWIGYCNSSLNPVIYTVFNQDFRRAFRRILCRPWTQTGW
T1 sequence (P22909 whole entry): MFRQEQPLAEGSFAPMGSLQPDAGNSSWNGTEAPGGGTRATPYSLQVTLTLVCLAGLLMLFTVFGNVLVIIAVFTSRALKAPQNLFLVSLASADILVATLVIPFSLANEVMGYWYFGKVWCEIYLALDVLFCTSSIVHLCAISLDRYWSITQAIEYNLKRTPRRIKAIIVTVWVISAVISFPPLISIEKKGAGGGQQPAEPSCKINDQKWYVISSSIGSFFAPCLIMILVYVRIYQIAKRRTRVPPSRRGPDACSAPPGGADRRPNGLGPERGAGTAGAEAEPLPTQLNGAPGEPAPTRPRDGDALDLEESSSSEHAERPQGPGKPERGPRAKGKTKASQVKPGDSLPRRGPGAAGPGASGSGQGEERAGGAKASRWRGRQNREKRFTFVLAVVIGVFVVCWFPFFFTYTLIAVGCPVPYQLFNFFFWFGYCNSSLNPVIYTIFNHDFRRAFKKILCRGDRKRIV
Briefly: Alpha-2 adrenergic receptor antagonistic activity in rat vas deferens vs clonidin. Type of test: functional, tissue-based. The method in brief: (§1)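 Vasa deferentia from Sprague-Dawley rats (180–250 g) mounted between platinum ring electrodes at 1 g resting tension in oxygenated Krebs at 37 °C. Single-pulse electrical stimulation (1 ms, 0.15 Hz, lowest voltage giving maximal contraction).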

Test [3] addresses T1, Adrenergic receptor alpha-2. Kind of test: Binding affinity against alpha-2 adrenergic receptor was determined by the displacement of [3H]clonidine from rat brain cortical membranes. Type of test: cell membranes, Membrane.
For test [4] the target is unchanged. Briefly: Alpha-2 adrenergic receptor agonistic activity in rat vas deferens.
For test [5] the target is unchanged. Briefly: The compound was evaluated for the alpha-2 adrenergic receptor antagonistic activity in rat vas deferens vs clonidin. Type of test: functional, tissue-based. The method in brief: as §1
Test [6] shares this target. Kind of test: Alpha-2 adrenergic receptor antagonistic activity in rat vas deferens vs clonidine. Type of test: functional, tissue-based.
Test [7] concerns the target T2, Adrenergic receptor alpha-2 (Rattus norvegicus) (UniProt P22086+P19328+P22909). Briefly: The compound was evaluated for the alpha-2 adrenergic receptor antagonistic activity in rat vas deferens vs clonidin; l = compound contracted the tissue at 100nM, which is an alpha-1 agonist like response. Type of test: functional, tissue-based. The conditions noted are these: filed as agonist.

Test [8] concerns the target T2, Adrenergic receptor alpha-2 (Rattus norvegicus). Briefly: The compound was evaluated for the alpha-2 adrenergic receptor antagonistic activity in rat vas deferens vs clonidine; i = the compound contracted the tissue at 100 nM. Type of test: functional, tissue-based. The settings on record: filed as agonist. The essentials:
as §1

Structures are written as SMILES. Where only a bound is given, the exact number is not on record here.

As usually defined, the ED50 is the dose that gives a 50% effect, or the effect in half of the subjects. As usually defined, the pA2 is the negative logarithm of the molar antagonist concentration that doubles the agonist concentration needed for the same response. What is called Ki is a dissociation constant, usually derived from enzyme kinetics or from competition with a known ligand. A low value points to tighter binding. For `c1ccc(CN2c3ccccc3CC2C2=NCCN2)cc1` (stereo not given), the ED50 in test [1] came out at 7 mg/kg. The compound also returned a pA2 in test [2] of 7.93. In test [3], the inhibition constant (Ki) is 2.3 nM.

What is called IC50 is the point on the concentration scale where inhibition reaches its midpoint. As to `C[C@H]1c2ccccc2N(C)[C@@H]1C1=NCCN1`, the IC50 in test [4] is given as more than 1000 nM. The compound also yielded a pA2 in test [2] of 6.96. The compound further came in with a Ki in test [3] of 72.3 nM.

For the compound `CN1c2c(Cl)cccc2CC1C1=NCCN1` (stereo not given), the ED50 in test [1] is 0.1 mg/kg. This compound showed a pA2 in test [5] of 8.8. For the same compound, in test [3], the Ki worked out at 0.72 nM.

Consider `C=CC[C@@]1(C2=NCCN2)Cc2ccccc2N1C`, for which, in test [4], the IC50 is more than 1000 nM. Further, in test [5], the pA2 worked out at 6.96. Also, in test [3], the Ki came to 77 nM.

`c1ccc(CCN2c3ccccc3CC2C2=NCCN2)cc1` (stereo not given): it took a dose of 6 mg/kg to reach the 50% effect level in test [1] (ED50). The same compound returned a Ki in test [3] of 6 nM.

As for `Cn1c(CC2=NCCN2)cc2ccccc21`, in test [1], it took a dose of 100 mg/kg to reach the 50% effect level (ED50). In test [6], this compound showed a pA2 of 7.48. Moreover, the Ki in test [3] was 46.7 nM.

For `COC(=O)[C@@H]1[C@H]2C[C@H]3c4[nH]c5ccccc5c4CCN3C[C@@H]2CC[C@@H]1O` [YOHIMBINE], the ED50 in test [1] stood at 0.6 mg/kg.

For the compound `C[C@@H]1c2ccccc2N(C)[C@@H]1C1=NCCN1`, the ED50 in test [1] was more than 300 mg/kg. The compound also had an IC50 in test [4] of 3.29 nM. Moreover, the pA2 in test [5] was less than 6. The compound also registered a Ki in test [3] of 6.9 nM.

With `CN1c2c(Cl)cc(Cl)cc2CC1C1=NCCN1` (stereo not given), the pA2 in test [2] came to 8. For the same compound, the Ki in test [3] is recorded as 12.3 nM.

Turning to `c1ccc2c(c1)CCC(C1=NCCN1)N2` (stereo not given), the pA2 in test [2] is on record as 8.03. In test [3], this compound displayed a Ki of 13.8 nM.

As to `CN(CC1=NCCN1)c1ccccc1`, the Ki in test [3] worked out at 3.9 nM. Further, the pA2 result in test [7] was “Agonist”.

Take `CC(C)N(C[C@@]1(C2=NCCN2)Cc2ccccc2N1C)C(C)C`: in test [4], the IC50 is listed as 94.8 nM. This compound gave a Ki in test [3] of 25.1 nM.

In test [3], `c1ccc2c(c1)CCN2C1=NCCN1` came in with a Ki of more than 1000 nM.

Turning to `CN1c2ccccc2C[C@@]1(C)C1=NCCN1`, in test [4], the IC50 is on record as more than 300 nM. This compound showed a pA2 in test [5] of 7.55. In test [3], this compound registered a Ki of 3.4 nM.

`CN1c2ccc(Cc3ccccc3)cc2CC1C1=NCCN1` (stereo not given) registered an ED50 in test [1] of more than 100 mg/kg. Further, the pA2 in test [2] was determined as 7.59. Besides, in test [3], the Ki stood at 53.6 nM.

Consider `Cn1c(C2=NCCN2)cc2ccccc21`, for which, in test [6], the pA2 is more than 6. Besides, the Ki in test [3] is reported as more than 1000 nM.

In test [4], `CCC[C@@]1(C2=NCCN2)Cc2ccccc2N1C` came in with an IC50 of more than 1000 nM. In test [2], this compound returned a pA2 of 6.6. For the same compound, the Ki in test [3] was determined as 260 nM.

Take `c1ccc2c(c1)OCC(C1=NCCN1)O2` (stereo not given) [IDAZOXAN]: the ED50 in test [1] is 1.6 mg/kg.

With `c1ccc2c(c1)CC(C1=NCCN1)N2` (stereo not given), in test [6], the pA2 amounted to 8.16. In test [3], the Ki worked out at 2.11 nM.

`CN1c2ccccc2CCC1C1=NCCN1` (stereo not given) gave a pA2 in test [2] of 8.13. Also, the inhibition constant Ki in test [3] is 1.52 nM.

In test [6], `CN1c2ccccc2CC1CC1=NCCN1` (stereo not given) returned a pA2 of less than 6. This compound also registered a Ki in test [3] of 355 nM.

As to `CCN1c2ccccc2CC1C1=NCCN1` (stereo not given), the ED50 in test [1] came out at 2.6 mg/kg. Further, in test [2], the pA2 is 8.91. The compound further had a Ki in test [3] of 0.91 nM.

`CCOCCN1c2ccccc2CC1C1=NCCN1` (stereo not given): it took a dose of 20.5 mg/kg to reach the 50% effect level in test [1] (ED50). For the same compound, the pA2 in test [6] worked out at 7.81. The compound also returned a Ki in test [3] of 26 nM.

`CCCCN1c2ccccc2CC1C1=NCCN1` (stereo not given): in test [1], the 50% effect level (ED50) was put at a dose of 4 mg/kg. In test [6], the pA2 came to 8.8. Besides, in test [3], the Ki is given as 3.5 nM.

With `CCCN1c2ccccc2CC1C1=NCCN1` (stereo not given), the ED50 in test [1] was determined as 100 mg/kg. In test [2], this compound displayed a pA2 of 8.76. Further, the Ki in test [3] worked out at 1.93 nM.

Consider `c1ccc(N2c3ccccc3CC2C2=NCCN2)cc1` (stereo not given), for which the pA2 result in test [8] was “Agonist”. Moreover, in test [3], the Ki was 4.2 nM.

For `CN1c2ccc(Cl)cc2CC1C1=NCCN1` (stereo not given), in test [2], the pA2 was found to be 8.56. Besides, in test [3], the Ki was found to be 1.9 nM.

`C[C@@H]1Cc2ccccc2N[C@@H]1C1=NCCN1`: the IC50 in test [4] is given as more than 1000 nM. Besides, the pA2 in test [2] is listed as less than 6. For the same compound, in test [3], the Ki is on record as more than 1000 nM.

With `C[C@@H]1Cc2ccccc2N(C)[C@@H]1C1=NCCN1`, in test [2], the pA2 amounted to 5.88. The compound also had a Ki in test [3] of 719 nM.

The values above are taken from ChEMBL document CHEMBL1123827, “Alpha 2-adrenergic agonists/antagonists: the synthesis and structure-activity relationships of a series of indolin-2-yl and tetrahydroquinolin-2-yl imidazolines” (J Med Chem, 1987).
